Source: ChEMBL document CHEMBL1137767, “2-(3-Aryl-2-propenoyl)-3-methylquinoxaline-1,4-dioxides: a novel cluster of tumor-specific cytotoxins which reverse multidrug resistance” (Bioorg Med Chem, 2009)
Activity calls are given as the source filed them. No cut-off for these calls is given here.

Assays:
[1] = Growth inhibition of human Molt4/C8 cells after 3 days; type: functional, cell-based; details: MOLT-4, 72 h
How it was run: (§1)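 Human CEM and Molt 4/C8 T-lymphocytes were grown for three days with or without serial dilutions of the compound. IC50 is the concentration that inhibits cell growth by 50%.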

[2] = system: CCRF-CEM; test: Growth inhibition of human CEM cells after 3 days; type: functional, cell-based; details: 72 h; how it was run: as §1
[3] = target: T1, ATP-dependent translocase ABCB1 (Homo sapiens, UniProt P08183); test: Reversal of P-glycoprotein-mediated multidrug resistance in human MDR1 gene transfected mouse L5178Y cells assessed as fluorescence activity ratio at 20 uM by rhodamine 123 accumulation assay; type: cell-based
How it was run: (§2)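 Murine L-5178Y lymphoma cells transfected with human MDR1 gene (P-gp-overexpressing), alongside parental cells, treated or untreated with compound; rhodamine 123 accumulation measured by fluorescence; FAR = ratio of fluorescence intensity in treated versus untreated cells, values above 1 taken as MDR reversal.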

[4] = target: T1, ATP-dependent translocase ABCB1; test: Reversal of P-glycoprotein-mediated multidrug resistance in human MDR1 gene transfected mouse L5178Y cells assessed as fluorescence activity ratio at 200 uM by rhodamine 123 accumulation assay; type: cell-based; how it was run: as §2
[5] = Cytotoxicity against human HGF cells after 48 hrs; type: cell-based
[6] = Cytotoxicity against human HPC cells after 48 hrs; type: cell-based
[7] = Cytotoxicity against human HPLF cells after 48 hrs; type: cell-based
[8] = system: HL-60; test: Cytotoxicity against human HL60 cells after 48 hrs; type: functional; details: HL-60, 48 h
[9] = system: HSC-2; test: Cytotoxicity against human HSC2 cells after 48 hrs; type: functional; details: HSC-2, 48 h
[10] = system: HSC-3; test: Cytotoxicity against human HSC3 cells after 48 hrs; type: functional; details: HSC-3, 48 h
[11] = system: HSC-4; test: Cytotoxicity against human HSC4 cells after 48 hrs; type: functional; details: HSC-4, 48 h
[12] = system: CCRF-CEM; test: Growth inhibition of human CCRF-CEM cells at 10 uM; type: functional, cell-based
How it was run: (§3)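 Human tumor cell line panel (59 lines across leukemia, melanoma, non-small cell lung, colon, CNS, ovarian, renal, prostate, breast) treated at a single 10 uM concentration; growth inhibition recorded per line.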

[13] = system: HL-60; test: Growth inhibition of human HL60 cells at 10 uM; type: functional, cell-based; how it was run: as §3
[14] = system: K562; test: Growth inhibition of human K562 cells at 10 uM; type: functional, cell-based; how it was run: as §3
[15] = system: RPMI8266; test: Growth inhibition of human […] cells at 10 uM; type: functional, cell-based; how it was run: as §3
[16] = system: A549; test: Growth inhibition of human A549 cells at 10 uM; type: functional, cell-based; how it was run: as §3
[17] = system: EKVX; test: Growth inhibition of human EKVX cells at 10 uM; type: functional, cell-based; how it was run: as §3
[18] = system: HOP-92; test: Growth inhibition of human HOP92 cells at 10 uM; type: functional, cell-based; how it was run: as §3
[19] = system: NCI-H23; test: Growth inhibition of human NCI-H23 cells at 10 uM; type: functional, cell-based; how it was run: as §3
[20] = system: NCI-H460; test: Growth inhibition of human NCI-H460 cells at 10 uM; type: functional, cell-based; how it was run: as §3
[21] = system: NCI-H522; test: Growth inhibition of human NCI-H522 cells at 10 uM; type: functional, cell-based; how it was run: as §3
[22] = system: HCC 2998; test: Growth inhibition of human HCC2998 cells at 10 uM; type: functional, cell-based; how it was run: as §3
[23] = system: HCT-116; test: Growth inhibition of human HCT116 cells at 10 uM; type: functional, cell-based; how it was run: as §3
[24] = system: HCT-15; test: Growth inhibition of human HCT15 cells at 10 uM; type: functional, cell-based; how it was run: as §3
[25] = system: SW-620; test: Growth inhibition of human SW620 cells at 10 uM; type: functional, cell-based; how it was run: as §3
[26] = system: SF-295; test: Growth inhibition of human SF295 cells at 10 uM; type: functional, cell-based; how it was run: as §3
[27] = system: SNB-75; test: Growth inhibition of human SNB75 cells at 10 uM; type: functional, cell-based; how it was run: as §3
[28] = system: U-251; test: Growth inhibition of human U251 cells at 10 uM; type: functional, cell-based; how it was run: as §3
[29] = system: LOX IMVI; test: Growth inhibition of human LOXIMVI cells at 10 uM; type: functional, cell-based; how it was run: as §3
[30] = system: M14; test: Growth inhibition of human M14 cells at 10 uM; type: functional, cell-based; how it was run: as §3
[31] = system: UACC-62; test: Growth inhibition of human UACC62 cells at 10 uM; type: functional, cell-based; how it was run: as §3
[32] = system: IGROV-1; test: Growth inhibition of human IGROV1 cells at 10 uM; type: functional, cell-based; how it was run: as §3
[33] = system: OVCAR-3; test: Growth inhibition of human OVCAR-3 cells at 10 uM; type: functional, cell-based; how it was run: as §3
[34] = system: OVCAR-4; test: Growth inhibition of human OVCAR4 cells at 10 uM; type: functional, cell-based; how it was run: as §3
[35] = system: OVCAR-8; test: Growth inhibition of human OVCAR8 cells at 10 uM; type: functional, cell-based; how it was run: as §3
[36] = system: A498; test: Growth inhibition of human A498 cells at 10 uM; type: functional, cell-based; how it was run: as §3
[37] = system: CAKI-1; test: Growth inhibition of human Caki1 cells at 10 uM; type: functional, cell-based; how it was run: as §3
[38] = system: RXF 393; test: Growth inhibition of human RXF393 cells at 10 uM; type: functional, cell-based; how it was run: as §3
[39] = system: UO-31; test: Growth inhibition of human UO31 cells at 10 uM; type: functional, cell-based; how it was run: as §3
[40] = system: PC-3; test: Growth inhibition of human PC3 cells at 10 uM; type: functional, cell-based; how it was run: as §3
[41] = system: DU-145; test: Growth inhibition of human DU145 cells at 10 uM; type: functional, cell-based; how it was run: as §3
[42] = system: MCF7; test: Growth inhibition of human MCF7 cells at 10 uM; type: functional, cell-based; how it was run: as §3
[43] = system: NCI/ADR-RES; test: Growth inhibition of human NCI/ADR-RES cells at 10 uM; type: functional, cell-based; how it was run: as §3
[44] = system: MDA-MB-468; test: Growth inhibition of human MDA-MB-468 cells at 10 uM; type: functional, cell-based; how it was run: as §3
[45] = system: Hs-578T; test: Growth inhibition of human Hs 578T cells at 10 uM; type: functional, cell-based; how it was run: as §3
[46] = system: MDA-MB-435; test: Growth inhibition of human MDA-MB-435 cells at 10 uM; type: functional, cell-based; how it was run: as §3
[47] = system: T47D; test: Growth inhibition of human T47D cells at 10 uM; type: functional, cell-based; how it was run: as §3

T1 sequence (P08183 whole entry): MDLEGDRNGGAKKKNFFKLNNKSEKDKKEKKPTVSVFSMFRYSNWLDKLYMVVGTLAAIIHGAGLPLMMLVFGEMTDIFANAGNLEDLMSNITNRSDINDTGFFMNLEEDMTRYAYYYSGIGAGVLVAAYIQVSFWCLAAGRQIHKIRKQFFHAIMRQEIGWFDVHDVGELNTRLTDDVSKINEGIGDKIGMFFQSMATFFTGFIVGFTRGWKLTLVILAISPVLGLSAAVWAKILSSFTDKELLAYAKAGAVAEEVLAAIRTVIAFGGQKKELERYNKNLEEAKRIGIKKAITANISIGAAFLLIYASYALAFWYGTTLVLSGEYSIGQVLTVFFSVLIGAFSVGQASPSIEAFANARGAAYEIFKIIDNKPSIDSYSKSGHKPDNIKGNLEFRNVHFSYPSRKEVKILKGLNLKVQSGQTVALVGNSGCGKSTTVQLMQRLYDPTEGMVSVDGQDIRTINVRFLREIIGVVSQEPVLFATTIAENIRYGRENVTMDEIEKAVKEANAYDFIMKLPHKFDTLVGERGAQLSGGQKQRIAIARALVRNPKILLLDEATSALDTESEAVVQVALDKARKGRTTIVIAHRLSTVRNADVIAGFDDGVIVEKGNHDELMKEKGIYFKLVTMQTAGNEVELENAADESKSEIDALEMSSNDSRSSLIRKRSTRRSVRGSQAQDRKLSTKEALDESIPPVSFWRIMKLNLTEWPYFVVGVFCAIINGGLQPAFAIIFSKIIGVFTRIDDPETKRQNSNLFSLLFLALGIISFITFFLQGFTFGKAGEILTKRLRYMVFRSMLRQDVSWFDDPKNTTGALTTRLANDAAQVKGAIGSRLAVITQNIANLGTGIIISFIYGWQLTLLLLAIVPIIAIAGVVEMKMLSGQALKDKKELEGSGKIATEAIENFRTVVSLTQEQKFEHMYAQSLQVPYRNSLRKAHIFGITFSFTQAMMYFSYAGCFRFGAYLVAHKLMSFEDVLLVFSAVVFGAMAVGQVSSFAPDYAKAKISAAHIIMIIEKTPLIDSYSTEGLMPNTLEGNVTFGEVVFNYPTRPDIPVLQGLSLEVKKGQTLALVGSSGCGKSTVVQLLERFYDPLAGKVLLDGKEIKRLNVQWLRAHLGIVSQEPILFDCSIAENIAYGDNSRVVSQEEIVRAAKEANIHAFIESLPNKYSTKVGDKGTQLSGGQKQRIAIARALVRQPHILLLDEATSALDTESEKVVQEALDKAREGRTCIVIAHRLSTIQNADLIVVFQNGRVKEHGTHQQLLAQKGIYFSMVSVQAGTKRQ

Structure (SMILES): COc1ccc(/C=C/C(=O)c2c(C)[n+]([O-])c3ccccc3[n+]2[O-])cc1
- IC50 [1]: 25.8 µM
- IC50 [2]: 27.6 µM
- Ratio [3]: 4.25
- Ratio [4]: 31.7
- CC50 at 48 h [5]: 52 µM
- CC50 at 48 h [6]: 92 µM
- CC50 at 48 h [7]: 93 µM
- CC50 [8]: 16 µM
- CC50 [9]: 20 µM
- CC50 [10]: 23 µM
- CC50 [11]: 11 µM
- growth inhibition (GI) [12]: Active
- growth inhibition (GI) [13]: Active
- growth inhibition (GI) [14]: Active
- growth inhibition (GI) [15]: Active
- growth inhibition (GI) [16]: Active
- growth inhibition (GI) [17]: Active
- growth inhibition (GI) [18]: Active
- growth inhibition (GI) [19]: Active
- growth inhibition (GI) [20]: Active
- growth inhibition (GI) [21]: Active
- growth inhibition (GI) [22]: Active
- growth inhibition (GI) [23]: Active
- growth inhibition (GI) [24]: Active
- growth inhibition (GI) [25]: Active
- growth inhibition (GI) [26]: Active
- growth inhibition (GI) [27]: Active
- growth inhibition (GI) [28]: Active
- growth inhibition (GI) [29]: Active
- growth inhibition (GI) [30]: Active
- growth inhibition (GI) [31]: Active
- growth inhibition (GI) [32]: Active
- growth inhibition (GI) [33]: Active
- growth inhibition (GI) [34]: Active
- growth inhibition (GI) [35]: Active
- growth inhibition (GI) [36]: Active
- growth inhibition (GI) [37]: Active
- growth inhibition (GI) [38]: Active
- growth inhibition (GI) [39]: Active
- growth inhibition (GI) [40]: Active
- growth inhibition (GI) [41]: Active
- growth inhibition (GI) [42]: Active
- growth inhibition (GI) [43]: Active
- growth inhibition (GI) [44]: Active
- growth inhibition (GI) [45]: Active
- growth inhibition (GI) [46]: Active
- growth inhibition (GI) [47]: Active
